Columns and labels:
Assay type in all cases: functional, cell-based
A549 = assay: Antiproliferative activity in human A549 cells assessed as reduction in cell number incubated for 48 hrs by SRB assay; conditions: A549, 48 h
Procedure, shortened: (§1)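 Cell lines from ATCC, kept in DMEM with 10% FBS and 1% penicillin–streptomycin at 37 °C under 5% CO2. Seeded from 5×10^4 cells/ml suspension, grown 24 h, then treated with 1, 10, 50 and 100 μM for 48 h. Fixed with cold 10% TCA 1 h at 4 °C, stained with 0.057% SRB, dye dissolved in 10 mM Tris, read at 510 nm. IC50 is 50% cell-number decrease versus untreated control, from regression.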

HeLa = assay: Antiproliferative activity in human HeLa cells assessed as reduction in cell number incubated for 48 hrs by SRB assay; procedure, shortened: as §1
MCF7 = assay: Antiproliferative activity in human MCF7 cells assessed as reduction in cell number incubated for 48 hrs by SRB assay; conditions: MCF7, 48 h; procedure, shortened: as §1
IMR-32 = assay: Antiproliferative activity in human IMR32 cells assessed as reduction in cell number incubated for 48 hrs by SRB assay; conditions: IMR-32, 48 h; procedure, shortened: as §1

Compound | IC50 (A549) | IC50 (HeLa) | IC50 (MCF7) | IC50 (IMR-32)
COc1ccc(C[C@@H](O)/C=C/C=C/C(=O)N2CCN(Cc3ccc4c(c3)OCO4)CC2)cc1OC | 7.58 µM | 8.25 µM | 12.3 µM | 8.23 µM
COc1ccc(C[C@@H](O)/C=C/C=C/C(=O)N2CCN(c3ccccc3)CC2)cc1OC | 14.2 µM | 9.75 µM | 12 µM | 9.43 µM
COc1ccc(C[C@@H](O)/C=C/C=C/C(=O)N2CCN(C(c3ccccc3)c3ccccc3)CC2)cc1OC | 10.6 µM | 10.5 µM | 12.5 µM | 11.9 µM
COc1ccc(C[C@@H](O)/C=C/C=C/C(=O)NCc2ccc(Cl)cc2)cc1OC | 16.5 µM | 13.4 µM | 18.1 µM | 15.7 µM
COc1ccc(/C=C\c2cc(OC)c(OC)c(OC)c2)cc1O [COMBRETASTATIN A4] | 6.45 µM | 5.36 µM | 4.63 µM | 5.72 µM
COc1ccc(C[C@@H](O)/C=C/C=C/C(=O)NCc2cc(OC)c(OC)c(OC)c2)cc1OC | 19.2 µM | 10.7 µM | 15.3 µM | 13.4 µM
O=C(/C=C/C=C/c1ccc2c(c1)OCO2)N1CCCCC1 [PIPERINE] | 11.9 µM | 19.2 µM | 13 µM | 10.2 µM
COc1ccc(C[C@@H](O)/C=C/C=C/C(=O)N2CCN(C)CC2)cc1OC | 22.2 µM | 16.5 µM | 17.1 µM | 18.9 µM
COc1ccc(C[C@@H](O)/C=C/C=C/C(=O)N2CCN(c3ncccn3)CC2)cc1OC | 9.92 µM | 12.6 µM | 14.7 µM | 10.8 µM
COc1ccc(CNC(=O)/C=C/C=C/[C@H](O)Cc2ccc(OC)c(OC)c2)cc1 | 16.8 µM | 9.45 µM | 26.6 µM | 17.4 µM
COc1ccc(C[C@@H](O)/C=C/C=C/C(=O)N2CCSCC2)cc1OC | 18 µM | 20.6 µM | 20.2 µM | 16.1 µM
COc1ccc(C[C@@H](O)/C=C/C=C/C(=O)N2CCOCC2)cc1OC | 17.9 µM | 16.4 µM | 16.2 µM | 20.4 µM
COc1ccc(C[C@@H](O)/C=C/C=C/C(=O)N2CCCCC2)cc1OC | 16.4 µM | 14.1 µM | 39.5 µM | 11 µM
CCNC(=O)/C=C/C=C/[C@H](O)Cc1ccc(OC)c(OC)c1 | 13.8 µM | 14.6 µM | 12.9 µM | 9.43 µM
COc1ccc(C[C@@H](O)/C=C/C=C/C(=O)N2CCCC2)cc1OC | 24.4 µM | 14.1 µM | 26.2 µM | 12 µM
COc1ccc(C[C@@H](O)/C=C/C=C/C(=O)NCc2ccccc2)cc1OC | 17.1 µM | 12.9 µM | 33.6 µM | 16.6 µM
COc1ccc(C[C@@H](O)/C=C/C=C/C(=O)N2CCN(c3ccccn3)CC2)cc1OC | 8.13 µM | 23.6 µM | 23.6 µM | 11.1 µM
CCN1CCN(C(=O)/C=C/C=C/[C@H](O)Cc2ccc(OC)c(OC)c2)CC1 | 15.7 µM | 11.7 µM | 11.5 µM | 10.8 µM

From ChEMBL document CHEMBL4138070, “Synthesis and biological evaluation of (-)-kunstleramide and its derivatives” (Medchemcomm, 2017)
